The EternaBench riboswitch data

Test system: MS2 coat protein
Assay: apparent Kd, MS2 coat protein; higher = weaker binding; RNA-MaP array; FMN 200 µM where present
Method in brief: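 On Illumina sequencing-chip clusters, designs were transcribed by stalled E. coli RNA polymerase and titrated with SNAP-549-labelled MS2 coat protein (0.7 or 1.5 nM, doubling to 3 µM), without and then with constant ligand, in 100 mM Tris-HCl pH 7.5, 80 mM KCl, 4 mM MgCl2, BSA, DTT, yeast tRNA and Tween-20. Apparent Kd is the median of filtered per-cluster curve fits to green signal normalised to red-channel RNA signal and control-cluster median Fmax.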

[1] = designed as: OFF switch for flavin mononucleotide, no ligand
[2] = ligand present: flavin mononucleotide, designed as: OFF switch for flavin mononucleotide
[3] = designed as: ON switch for flavin mononucleotide, no ligand
[4] = ligand present: flavin mononucleotide, designed as: ON switch for flavin mononucleotide

Sequence: GGAUAGGACAGAGGAUAUACGUGCGAGAGAUACUAGCAAAAUUUCCUCACAUGAGGAUCACCCAUGUAGAAGGCUGUCCUAUCG
- apparent Kd [1]: 162 nM
- apparent Kd [2]: 195 nM

Sequence: GGAUAGGACAGAGGAUAUACGUGCUAGAGACACUAGCAAAAUUUCCUCACAUGAGGAUCACCCAUGUAGAAGGCUGUCCUAUCG
- apparent Kd [1]: 15.4 nM
- apparent Kd [2]: 405 nM

Sequence: GGAUAGGACAGAGGAUAUACGUGCUAGAGAUACAAGCAAAAUUUCCUCACAUGAGGAUCACCCAUGUAGAAGGCUGUCCUAUCG
- apparent Kd [1]: 43.7 nM
- apparent Kd [2]: 432 nM

Sequence: GGAUAGGACAGAGGAUAUACGUGCUAGAGAUACUAGCAAAAUUUCCUCACAUGAGGAUCACCCAUGUAGAAGGCUGUCCUACCG
- apparent Kd [1]: 17 nM
- apparent Kd [2]: 484 nM

Sequence: GGAUAGGACAGAGGAUAUACGUGCUAGAGAUACUAGCAAAAUUUCCUCACAUGAGGAUCACCCAUGUAGAAGGCUGUCUUAUCG
- apparent Kd [1]: 16 nM
- apparent Kd [2]: 191 nM

Sequence: GGAUAGGACAGAGGAUAUACGUGCUAGAGUUACUAGCAAAAUUUCCUCACAUGAGGAUCACCCAUGUAGAAGGCUGUCCUAUCG
- apparent Kd [1]: 15.6 nM
- apparent Kd [2]: 470 nM

Sequence: GGAUCACAAAGUGAUCCAAUACGAACAUGAGGAUCACCCAUGUAGGAUAUGCUACUCAAAGAGUAGCAGAAGGACAUGUGCCUU
- apparent Kd [1]: 35.4 nM
- apparent Kd [2]: 296 nM

Sequence: GGAUCAGAUGAGGAUAUUCGUUGUAUAACAACAGGAGAAGGCAUCACAUGAGGAUCACCCAUGUUCUACCUUCC
- apparent Kd [1]: 14.1 nM
- apparent Kd [2]: 15.8 nM

Sequence: GGAUCCAUGUAGAAGGCUGUCUUAAAAUAGGACAGAGGAUAUACAUGAGGAUCACCCAUGUACUCCUUUAAAAGGAUCCAAAUA
- apparent Kd [1]: 5.5 nM
- apparent Kd [2]: 8.65 nM

Sequence: GGAUCGUAAGGAUAUACAUGAGGAUCACCCAUGUGGAUCUAACGGGUCGCCAAGUCGUGUAGAAGGUGCCGUCU
- apparent Kd [1]: 22.7 nM
- apparent Kd [2]: 20.6 nM

Sequence: GGAUCUGAAACAGAUCCAAUACGAACAUGAGGAUCACCCAUGUAGGAUAUGCUACUCAAAGAGUAGCAGAAGGACAUGUGUCUU
- apparent Kd [1]: 24.3 nM
- apparent Kd [2]: 147 nM

Sequence: GGAUGACAAAGUCAUCCUAUUCGAACAUGAGGAUCACCCAUGUAGGAUAUGCUACUCAAAGAGUAGCAGAAGGACAUGUGCUUU
- apparent Kd [1]: 37.6 nM
- apparent Kd [2]: 165 nM

Sequence: GGAUGACAAAGUCAUCCUUAACGAACAUGAGGAUCACCCAUGUAGGAUAUGCAACUCAAAGAGUUGCAGAAGGACAUGUGCCUU
- apparent Kd [1]: 35.9 nM
- apparent Kd [2]: 238 nM

Sequence: GGAUGACAAAGUCAUCCUUAACGAACAUGAGGAUCACCCAUGUAGGAUAUGCUACUGAAACAGUAGCAGAAGGACAUGUGUCUU
- apparent Kd [1]: 29.7 nM
- apparent Kd [2]: 130 nM

Sequence: GGAUGACAUAGUCAUCCUUAACGAACAUGAGGAUCACCCAUGUAGGAUAUGCUACUCAAAGAGUAGCAGAAGGGCAUGUGUCUU
- apparent Kd [1]: 30.6 nM
- apparent Kd [2]: 68.8 nM

Sequence: GGAUGUCAAAGACAUCCUAAACGAACAUGAGGAUCACCCAUGUAGGAUAUGCUACUCAAAGAGUAGCAGAAGGACAUGUGCCUU
- apparent Kd [1]: 35 nM
- apparent Kd [2]: 238 nM

Sequence: GGCAAAUGAGCAGGAUAUACAGUACAUGCCUAAUGGAUUCACGCACAUGAGGAUCACCCAUGUACGUAGAAGGGCUCCGAGGAG
- apparent Kd [1]: 12.2 nM
- apparent Kd [2]: 14.4 nM

Sequence: GGCAUAAACGAGGAUAUCGAUACGGAAACGUAUCGAGAAGGUGUAACAUGAGGAUCACCCAUGUUCCUCAAGCC
- apparent Kd [1]: 38.6 nM
- apparent Kd [2]: 39.5 nM

Sequence: GGCCCGGGAGGAUAUACAUGAGGAUCACCCAUGUGCUUCGGCUUGAUCAAGUUGAAGUGUAGAAGGCCCGGGCC
- apparent Kd [1]: 14.2 nM
- apparent Kd [2]: 21 nM

Sequence: GGCCGUUUACAUGAGGAUCACCCAUGUCCGGAUUGUUGGCCCAGAAGGCAUUACGAAUUCGGCUAUGAGGAUAUGGGUUACAAG
- apparent Kd [3]: 215 nM
- apparent Kd [4]: 119 nM

Sequence: GGCGAACAUGAGGAUCACCCAUGUCAGGAUAUCUCUCGCGUUGAAUUGAGGGUGUGUGAGAGAAGGGAUAUGUA
- apparent Kd [1]: 49.7 nM
- apparent Kd [2]: 49.9 nM

Sequence: GGCGAAGAGGCUAACAUGAGGAUCACCCAUGUGGACUCAUGGUAGGAUAUGCUGUACAAAGUACAGCAGAAGGGCCGCUGAGCC
- apparent Kd [3]: 146 nM
- apparent Kd [4]: 663 nM

Sequence: GGCGGCGCGGGCCACCGCAGGGCCAGAAGGACAUGAGGAUCACCCAUGUGGCAGGACAGGGCGGUGUAGGAUAUGGCAGGCUCG
- apparent Kd [1]: 11.9 nM
- apparent Kd [2]: 43.3 nM
